Reference: ChEMBL document CHEMBL5214961, “Novel Allosteric Inhibitor-Derived AKT Proteolysis Targeting Chimeras (PROTACs) Enable Potent and Selective AKT Degradation in KRAS/BRAF Mutant Cells” (J Med Chem, 2022)
Calls of active or inactive are those of the source. The calls are words filed in the database; no cut-off is given here.

What was measured:
[1] = molecular target: T1, RAC-alpha serine/threonine-protein kinase (Homo sapiens, UniProt P31749); experiment: Induction of AKT degradation in MS-21 resistant human MIA PaCa-2 cells harboring KRAS-mutant assessed as reduction in total Akt level at 1 uM incubated for 24 hrs by Western blot analysis; assay type: cell-based
Target sequence in this assay (P31749 whole entry): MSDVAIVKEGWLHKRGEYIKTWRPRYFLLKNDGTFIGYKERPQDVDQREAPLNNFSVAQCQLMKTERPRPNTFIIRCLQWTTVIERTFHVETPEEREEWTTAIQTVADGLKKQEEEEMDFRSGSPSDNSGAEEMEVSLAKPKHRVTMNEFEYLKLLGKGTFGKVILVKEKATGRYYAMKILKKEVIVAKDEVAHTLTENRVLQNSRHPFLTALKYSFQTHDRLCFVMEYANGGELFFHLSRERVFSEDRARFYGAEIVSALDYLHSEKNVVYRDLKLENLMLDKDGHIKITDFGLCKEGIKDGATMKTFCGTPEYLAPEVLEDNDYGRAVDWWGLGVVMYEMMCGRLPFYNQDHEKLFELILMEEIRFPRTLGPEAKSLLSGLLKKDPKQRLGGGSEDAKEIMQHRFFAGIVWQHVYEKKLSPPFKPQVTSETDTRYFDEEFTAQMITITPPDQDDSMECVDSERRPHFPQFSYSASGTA

SW-620 [2] = experiment: Induction of apoptosis in human SW620 cells harboring KRAS mutant assessed as cell death at 5 uM measured upto 72 hrs; assay type: functional, cell-based
Procedure, shortened: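 SW620 cells given 5 μM compound or DMSO; percent cell death followed with DRAQ7 at 0, 24, 36, 48 and 72 h. Standard errors taken from three independent experiments.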

[3] = molecular target: T1, RAC-alpha serine/threonine-protein kinase; experiment: Induction of AKT degradation in MS21-resistant human PANC-1 cells harboring […] mutant assessed as reduction in total AKT level at 100 nM incubated for 24 hrs by Western blot analysis relative to control; assay type: cell-based; set-up: scale not given: the % may be the effect or the level left
Procedure, shortened: (§1)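 Dose-response in DMEM/10% FBS culture: compound at the indicated concentrations, up to 10 μM, for 24 h. Total AKT read by western blot of urea/SDS lysates with β-actin loading control; in SW620 a DC50 was fitted from the concentration-response blot data.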
Target sequence in this assay (P31749 whole entry): as above

PC-3 = experiment: Inhibition of colony formation in human PC-3 cells at 0.1 to 10 uM incubated for 2 weeks with media replacement for every 2 days by crystal violet staining based analysis; assay type: functional, cell-based; details: dose 0.1-10 µM
Procedure, shortened: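 PC3 cells kept 14 days with compound; compound-containing medium replenished every two days. Viable cells stained with 0.5% crystal violet.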

[4] = Toxicity in Swiss albino mouse assessed as clinical signs at 75 mg/kg, ip administered as single dose and measured for 12 hrs; assay type: organism-based; details: in vivo
Procedure, shortened: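 Male Swiss albino mice given a single 75 mg/kg IP dose in 5% NMP/5% Solutol HS-15/90% saline; watched for clinical signs across a 12 h pharmacokinetic sampling period.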

[5] = molecular target: T1, RAC-alpha serine/threonine-protein kinase; experiment: Inhibition of AKT1 (unknown origin) preincubated for 20 mins followed by [33P]-ATP addition measured after 120 mins by hotspot kinase assay
Target sequence in this assay (P31749 whole entry): as above

[6] = molecular target: T2, RAC-beta serine/threonine-protein kinase (Homo sapiens, UniProt P31751); experiment: Inhibition of AKT2 (unknown origin) preincubated for 20 mins followed by [33P]-ATP addition measured after 120 mins by hotspot kinase assay
T2 sequence (P31751 whole entry): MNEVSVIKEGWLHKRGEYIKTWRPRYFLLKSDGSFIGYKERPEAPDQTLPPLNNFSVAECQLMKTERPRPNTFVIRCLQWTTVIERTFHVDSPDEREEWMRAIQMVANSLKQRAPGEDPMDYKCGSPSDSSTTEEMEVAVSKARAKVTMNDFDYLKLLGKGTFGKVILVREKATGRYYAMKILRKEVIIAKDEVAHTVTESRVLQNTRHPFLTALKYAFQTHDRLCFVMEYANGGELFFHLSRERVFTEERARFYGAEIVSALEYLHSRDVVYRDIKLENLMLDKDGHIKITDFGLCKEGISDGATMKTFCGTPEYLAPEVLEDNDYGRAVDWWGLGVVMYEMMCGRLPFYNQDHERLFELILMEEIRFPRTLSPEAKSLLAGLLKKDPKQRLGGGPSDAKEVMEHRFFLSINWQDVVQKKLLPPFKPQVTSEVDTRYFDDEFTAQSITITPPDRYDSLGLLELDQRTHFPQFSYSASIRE

[7] = molecular target: T2, RAC-beta serine/threonine-protein kinase; experiment: Induction of AKT2 degradation in human SW620 cells assessed as reduction in total AKT level at 1 uM measured after 18 hrs by TMT-MS analysis; assay type: cell-based
Procedure, shortened: (§2)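 SW620 cells treated at 1 μM for 18 h, two biological replicates per condition. Lysates in 8 M urea were reduced with DTT, alkylated with iodoacetamide, digested with trypsin, labeled with TMT, split into 22 fractions and analyzed by nanoLC-MS/MS on a Q-Exactive HF-X. Output is log2 fold change against p value.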

[8] = molecular target: T1, RAC-alpha serine/threonine-protein kinase; experiment: Induction of AKT1 degradation in human SW620 cells at 0.01 to 10 uM incubated for 24 hrs by Western blot analysis; assay type: cell-based; details: dose 0.01-10 µM
Target sequence in this assay (P31749 whole entry): as the sequence (P31749 whole entry) above

[9] = molecular target: T1, RAC-alpha serine/threonine-protein kinase; experiment: Induction of AKT degradation in human SW620 cells assessed as reduction in total AKT level at 1 uM measured after 18 hrs by TMT-MS analysis; assay type: cell-based; procedure, shortened: as §2
Target sequence in this assay (P31749 whole entry): as above

[10] = Tmax in Swiss albino mouse at 75 mg/kg, ip administered as single dose and measured for 12 hrs by LC-MS/MS analysis; assay type: ADME, organism-based; details: in vivo
Procedure, shortened: (§3)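 Single IP dose of 75 mg/kg to male Swiss albino mice (six dosed); compound as HCl salt in 5% v/v NMP, 5% v/v Solutol HS-15, 90% v/v normal saline. About 60 μL plasma taken from three mice at 0.5, 1, 2, 4, 8 and 12 h; LC-MS/MS quantitation (LLOQ 1.02 ng/mL); values are means of 3 mice.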

[11] = molecular target: Proline-rich AKT1 substrate 1 (Homo sapiens) (UniProt Q96B36); experiment: Inhibition of PRAS40 phosphorylation in human SW620 cells at 1 uM measured after 18 hrs by TMT-MS analysis; assay type: cell-based
SW-620 [12] = experiment: Antiproliferative activity against human SW620 cells harboring KRAS mutant assessed as inhibition of cell growth incubated for 5 days by IncuCyte live-cell imaging analysis; assay type: functional, cell-based; details: SW-620, 120 h, time 5 day
[13] = molecular target: T1, RAC-alpha serine/threonine-protein kinase; experiment: Induction of AKT degradation in MS-21 resistant human SW620 cells harboring KRAS-mutant assessed as reduction in total Akt level at 1 uM incubated for 24 hrs by Western blot analysis; assay type: cell-based
Procedure, shortened: (§4)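 Cells grown in DMEM with 10% FBS at 37 °C, 5% CO2, then exposed to compound at 1 μM for 24 h. Lysates made in 2X urea/SDS sample buffer, run on 4–12% Bis-Tris gels, transferred to PVDF, probed for total AKT overnight at 4 °C; HRP/chemiluminescence detection with β-actin as loading control.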
Target sequence in this assay (P31749 whole entry): as the sequence (P31749 whole entry) above

[14] = molecular target: T1, RAC-alpha serine/threonine-protein kinase; experiment: Induction of AKT degradation in MS21-resistant human COLO 205 cells harboring BRAF mutant assessed as reduction in total AKT level at 1 uM incubated for 24 hrs by Western blot analysis; assay type: cell-based; procedure, shortened: as §4
[15] = molecular target: RAC-gamma serine/threonine-protein kinase (Homo sapiens, UniProt Q9Y243); experiment: Inhibition of AKT3 (unknown origin) preincubated for 20 mins followed by [33P]-ATP addition measured after 120 mins by hotspot kinase assay
Chain of RAC-gamma serine/threonine-protein kinase (Q9Y243 whole entry): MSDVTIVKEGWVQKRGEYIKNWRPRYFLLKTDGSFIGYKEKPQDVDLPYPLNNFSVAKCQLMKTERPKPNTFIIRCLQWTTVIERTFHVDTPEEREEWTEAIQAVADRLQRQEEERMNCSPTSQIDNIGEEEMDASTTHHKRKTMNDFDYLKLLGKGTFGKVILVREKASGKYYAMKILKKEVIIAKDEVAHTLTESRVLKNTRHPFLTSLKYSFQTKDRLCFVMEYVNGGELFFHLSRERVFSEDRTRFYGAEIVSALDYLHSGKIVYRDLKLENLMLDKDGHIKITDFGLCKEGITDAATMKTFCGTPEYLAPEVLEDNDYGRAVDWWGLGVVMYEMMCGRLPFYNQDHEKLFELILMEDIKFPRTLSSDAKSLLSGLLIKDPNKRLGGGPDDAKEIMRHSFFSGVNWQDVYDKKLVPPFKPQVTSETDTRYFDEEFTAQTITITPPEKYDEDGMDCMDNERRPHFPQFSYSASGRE

[16] = molecular target: T1, RAC-alpha serine/threonine-protein kinase; experiment: Induction of AKT degradation in MS21-resistant human PANC-1 cells harboring […] mutant assessed as reduction in total AKT level at 1 uM incubated for 24 hrs by Western blot analysis; assay type: cell-based; procedure, shortened: as §4
[17] = Cmax in Swiss albino mouse at 75 mg/kg, ip administered as single dose and measured for 12 hrs by LC-MS/MS analysis; assay type: ADME, organism-based; set-up: dose 75 mg/kg, time 12 hrs, route ip; details: in vivo; procedure, shortened: as §3
[18] = molecular target: T1, RAC-alpha serine/threonine-protein kinase; experiment: Induction of AKT degradation in MS21-resistant human SW620 cells harboring KRAS/BRAF mutant assessed as reduction in total AKT level at 1 uM measured after 12 hrs by Western blot analysis relative to control; assay type: cell-based; set-up: scale not given: the % may be the effect or the level left
Procedure, shortened: (§5)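 SW620 time course: cells given 1 μM compound, with lysates harvested at several time points up to 24 h. Total AKT probed by western blot with β-actin as loading control.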

[19] = molecular target: T1, RAC-alpha serine/threonine-protein kinase; experiment: Induction of AKT degradation in MS21-resistant human SW620 cells harboring KRAS/BRAF mutant assessed as reduction in total AKT level at 1 uM by Western blot analysis; assay type: cell-based; details: time 1-24 hrs, TDE = time-dependent effect; procedure, shortened: as §5
[20] = molecular target: T1, RAC-alpha serine/threonine-protein kinase; experiment: Induction of AKT degradation in MS21-resistant human SW620 cells harboring KRAS/BRAF mutant assessed as reduction in total AKT level at 100 nM incubated for 24 hrs by Western blot analysis relative to control; assay type: cell-based; set-up: scale not given: the % may be the effect or the level left; procedure, shortened: as §1
[21] = Plasma concentration in Swiss albino mouse at 75 mg/kg, ip administered as single dose and measured for 12 hrs by LC-MS/MS analysis; assay type: ADME, organism-based; procedure, shortened: as §3
[22] = molecular target: T1, RAC-alpha serine/threonine-protein kinase; experiment: Induction of AKT degradation in MS21-resistant human HT-29 cells harboring BRAF/PI3KA mutant assessed as reduction in total AKT level at 1 uM incubated for 24 hrs by Western blot analysis; assay type: cell-based; procedure, shortened: as §4
[23] = molecular target: T2, RAC-beta serine/threonine-protein kinase; experiment: Induction of AKT2 degradation in human SW620 cells at 0.01 to 10 uM incubated for 24 hrs by Western blot analysis; assay type: cell-based; details: dose 0.01-10 µM
[24] = molecular target: T1, RAC-alpha serine/threonine-protein kinase; experiment: Induction of AKT degradation in MS21-resistant human SK-MEL-239 cells harboring BRAF mutant assessed as reduction in total AKT level at 1 uM incubated for 24 hrs by Western blot analysis; assay type: cell-based; procedure, shortened: as §4
[25] = molecular target: T1, RAC-alpha serine/threonine-protein kinase; experiment: Induction of AKT degradation in MS21-resistant human PANC-1 cells harboring […] mutant assessed as reduction in total AKT level incubated for 24 hrs by Western blot analysis; assay type: cell-based; details: dose 0.01-10 µM, DDE = dose-dependent effect; procedure, shortened: as §1
[26] = molecular target: T1, RAC-alpha serine/threonine-protein kinase; experiment: Induction of AKT degradation in MS21-resistant human SW620 cells harboring KRAS/BRAF mutant assessed as reduction in total AKT level incubated for 24 hrs by Western blot analysis; assay type: cell-based; procedure, shortened: as §1
Target sequence in this assay (P31749 whole entry, looked up, change not shown): as the sequence (P31749 whole entry) above

Cc1ncsc1-c1ccc([C@H](C)NC(=O)[C@@H]2C[C@@H](O)CN2C(=O)[C@@H](NC(=O)CCCCCCCCCCNC(=O)CCc2cccc(-c3ccc4nc(-c5cccnc5N)n(-c5ccc(C6(N)CCC6)cc5)c4n3)c2)C(C)(C)C)cc1
Activity [1]: Active | Activity (SW-620 [2]): Active | Activity [3]: 100% | inhibition (PC-3): Active | Activity [4]: Non-Toxic | IC50 [5]: 0.798 µM | IC50 [6]: 0.09 µM | Activity [7]: Active | Activity [8]: Active | Activity [9]: Active | Tmax [10]: 30 min | inhibition [11]: Active | GI50 (SW-620 [12]): 3.1 µM | Activity [13]: Active | Activity [14]: Active | IC50 [15]: 0.544 µM | Activity [16]: Active | Cmax [17]: 1000 nM | Activity [18]: 100% | Activity [19]: Tde | Activity [20]: 100% | concentration at 12 h [21]: > 100 nM | Activity [22]: Active | Activity [23]: Active | Activity [24]: Active | Activity [25]: Dde | EC50 [26]: 0.023 µM
